Screening data: PubChem BioAssay, The Scripps Research Institute Molecular Screening Center
M4 ag = human M4 muscarinic receptor agonists, primary screen, CHO-K1 cells, Fluo-8 calcium fluorescence; AID 624127, 2012; CHO-K1 hM4/Gqi5; vehicle 0%, full acetylcholine response 100%; hit rate 0.14% among 360,000; activation, % at 3 µM; Muscarinic acetylcholine receptor M4 (Homo sapiens), P08173;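 active means activation above the run mean over all test wells plus 3 SD, cut at about 32% in these data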;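 further: peak over basal fluorescence ratio per well then scaled between controls; 0% = DMSO wells and 100% = acetylcholine at EC100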
M5 antag = human M5 muscarinic receptor antagonists, primary screen, CHO cells, Fluo-8 calcium fluorescence | AID 624040, 2012 | inhibition, % at 3 µM | Muscarinic acetylcholine receptor M5 (Homo sapiens), P08912 | hit rate 0.59% among 360,000 | CHO-hM5 cells, ACh EC80;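 active means inhibition above a per-plate cutoff, the mean of that plate's test compounds plus 3 SD, cut at about 27% in these data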;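 further: 0% = acetylcholine EC80 with DMSO and 100% = DMSO without agonist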
Target sequence (P08912 whole entry, looked up): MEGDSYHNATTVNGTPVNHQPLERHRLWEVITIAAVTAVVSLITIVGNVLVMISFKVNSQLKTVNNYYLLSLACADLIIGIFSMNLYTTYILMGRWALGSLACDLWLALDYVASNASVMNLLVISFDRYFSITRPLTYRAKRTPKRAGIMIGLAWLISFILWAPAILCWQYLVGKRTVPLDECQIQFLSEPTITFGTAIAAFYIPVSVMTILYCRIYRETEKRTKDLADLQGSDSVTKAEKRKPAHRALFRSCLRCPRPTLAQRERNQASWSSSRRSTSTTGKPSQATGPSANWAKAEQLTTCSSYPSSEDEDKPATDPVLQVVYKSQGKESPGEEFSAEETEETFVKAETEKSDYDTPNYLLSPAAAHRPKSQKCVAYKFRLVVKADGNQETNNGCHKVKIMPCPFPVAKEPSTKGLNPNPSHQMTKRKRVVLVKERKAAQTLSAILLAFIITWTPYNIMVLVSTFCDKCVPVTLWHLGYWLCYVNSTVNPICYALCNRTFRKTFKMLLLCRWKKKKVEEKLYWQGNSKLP
CHRM5 PAM = human M5 muscarinic receptor positive allosteric modulators, primary screen, CHO-K1 cells, Fluo-8 calcium fluorescence; Muscarinic acetylcholine receptor M5 (Homo sapiens), P08912; CHO-K1 hM5, ACh EC20 PAM; 0% = ACh EC20, 100% = ACh EC100; activation, % at 3 µM; hit rate 0.3% among 360,000; AID 624038, 2012;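 active means activation above the run cutoff, the mean activation of all test compounds plus 3 SD, cut at about 18% in these data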
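Assay system – human M5 receptor in CHO-K1 cells · Read-out – % activation, ACh-normalized · Technique – Fluo-8 calcium fluorescence · Dosing – single-point, 3 µM nominal · Incubation – Fluo-8 loading 80 min at 37 °C plus 30 min room temperature · Repeats – singlicate, one well per test compound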
CHRM4 PAM = human M4 muscarinic receptor positive allosteric modulators, primary screen, CHO-K1 cells, Fluo-8 calcium fluorescence; Muscarinic acetylcholine receptor M4 (Homo sapiens), P08173; CHO-K1 hM4/Gqi5, ACh EC20; 0% = ACh EC20, 100% = maximal ACh; activation, % at 3 µM; hit rate 0.4% among 360,000; AID 624126, 2012;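 active means activation above its plate's cutoff, the mean activation of sample wells plus 3 SD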
M4 antag = human M4 muscarinic receptor antagonists, primary screen, CHO cells, Fluo-8 calcium fluorescence; Muscarinic acetylcholine receptor M4 (Homo sapiens), P08173; hit rate 0.73% among 360,000; AID 624125, 2012; inhibition, % at 3 µM; CHO-hM4 cells, ACh EC80;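 active means inhibition above its plate's cutoff, the mean inhibition of sample wells plus 3 SD, cut at about 27% in these data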;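 further: 0% = acetylcholine EC80 with DMSO and 100% = DMSO without agonist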
M5 ag = human M5 muscarinic receptor agonists, primary screen, CHO-K1 cells, Fluo-8 calcium fluorescence. CHO-K1 hM5 cells; 0% DMSO wells, 100% maximal acetylcholine response. AID 624037, 2012. activation, % at 3 µM. Muscarinic acetylcholine receptor M5 (Homo sapiens), P08912. hit rate 0.19% among 360,000;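 active means activation above the run's mean over test compounds plus 3 SD, cut at about 23% in these data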;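 further: signal is peak over basal fluorescence ratio across the kinetic read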
* = called active by the depositor. The list is not random: actives were taken first. Their share in the collection is about 1.9%.

Results for Cc1ccc(Cl)cc1N1CCN(C(=O)CSc2nnc3n2C(C)(C)Cc2ccccc2-3)CC1 ?
M4 ag: 13.1; M5 antag: 40.9*; CHRM5 PAM: -23.9; CHRM4 PAM: -17.9; M4 antag: 33.3*; M5 ag: 4.3

How did O=C(Nc1cc2c3c(c1)CC(=O)N3CCC2)c1ccc(Br)o1 do in these assays?
M4 ag: 1.2; M5 antag: 5.1; CHRM5 PAM: -6.1; CHRM4 PAM: 0.7; M4 antag: 16.9; M5 ag: -0.2

How did C[N+]1(CC2COC3(CCCCC3)O2)CCCC1 (stereo not drawn) do in these assays?
M4 ag: -0.4; M5 antag: 7.6; CHRM5 PAM: -5.0; CHRM4 PAM: -10.2; M4 antag: 4.4; M5 ag: -7.5

Results for CCOC(=O)[C@H]1[C@H]2COc3cc(OC)ccc3[C@@H]2N2C(=O)CN(Cc3ccc(OC)cc3)C(=O)[C@@]12C ?
M4 ag: 4.4; M5 antag: 13.3; CHRM5 PAM: 4.7; CHRM4 PAM: 3.7; M4 antag: -0.2; M5 ag: 3.5

How did O=C(Nc1nc2ccccc2n1CCN1CCOCC1)c1ccc(COc2ccccc2Br)o1 do in these assays?
M4 ag: 8.3; M5 antag: 17.5; CHRM5 PAM: -13.0; CHRM4 PAM: -8.0; M4 antag: 43.1*; M5 ag: -4.3

What do the screens show for `COc1cccc(/C=N/Nc2nc(Nc3ccccc3)nc(-n3nc(C)cc3C)n2)c1O`?
M4 ag: 42.5*; M5 antag: 15.6; CHRM5 PAM: -15.2; CHRM4 PAM: -18.9; M4 antag: 17.9; M5 ag: 1.2

Results for O=C(NC(=S)N1CCCCC1CO)c1cccs1 (stereo not drawn) ?
M4 ag: 0.3; M5 antag: 1.4; CHRM5 PAM: 24.3*; CHRM4 PAM: 8.5; M4 antag: -0.2; M5 ag: -3.6

How did Cc1cccc2cc(CN(CCN(C)C)C(=S)Nc3ccccc3)c(=O)[nH]c12 do in these assays?
M4 ag: 2.4; M5 antag: -7.7; CHRM5 PAM: 23.6*; CHRM4 PAM: 35.9*; M4 antag: -7.4; M5 ag: 10.9

What do the screens show for `O=C(NCCc1ccccc1)C1Cc2c(-c3ccccc3)ccnc2O1` (stereo not drawn)?
M4 ag: 1.9; M5 antag: 0.9; CHRM5 PAM: 1.8; CHRM4 PAM: 4.6; M4 antag: -5.7; M5 ag: -0.1

What do the screens show for `COc1cc(C)ccc1S(=O)(=O)N1CCN(C23CC4CC(CC(C4)C2)C3)CC1`?
M4 ag: -2.3; M5 antag: 2.5; CHRM5 PAM: -19.8; CHRM4 PAM: -33.5; M4 antag: 88.6*; M5 ag: -11.4

Results for Cc1cc(NCCCCCCCNc2cc(C)nc3cc([N+](=O)[O-])ccc23)c2ccc([N+](=O)[O-])cc2n1 ?
M4 ag: 1.6; M5 antag: 18.0; CHRM5 PAM: -19.4; CHRM4 PAM: -10.3; M4 antag: 43.3*; M5 ag: -11.1

What do the screens show for `CC(C)(C)c1ccc(OCC(O)CS(=O)(=O)c2ccccn2)cc1` (stereo not drawn)?
M4 ag: 12.8; M5 antag: -7.8; CHRM5 PAM: -1.6; CHRM4 PAM: 3.0; M4 antag: -11.0; M5 ag: 3.5

What do the screens show for `CCn1c(=Nc2ccc(N3CCOCC3)cc2)ccc2ccccc21`?
M4 ag: 0.9; M5 antag: 67.0*; CHRM5 PAM: -23.5; CHRM4 PAM: 0.2; M4 antag: -1.7; M5 ag: 10.9

How did Cn1nc(C(C)(C)C)cc1C(=O)NCc1cc(F)cc2c1OCOC2 do in these assays?
M4 ag: 19.5; M5 antag: 28.6*; CHRM5 PAM: -28.2; CHRM4 PAM: -12.3; M4 antag: 23.4; M5 ag: 6.8

What do the screens show for `CCC1(CC)NC(=O)N(CC(=O)OCC(=O)Nc2ccc(OC(F)(F)F)cc2)C1=O`?
M4 ag: 4.4; M5 antag: -1.3; CHRM5 PAM: -2.1; CHRM4 PAM: 4.1; M4 antag: 0.7; M5 ag: 2.2
